The list is not random: actives were taken first. Their share in the collection is about 3.8%.
rCAG binder = binds r(CAG) RNA repeats | r(CAG) RNA repeat, TO-PRO-1 dye displacement fluorescence | inhibition, % at 3 µM | actives 1.3% (n = 370,000) | AID 651821;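 active = inhibition above the plate cutoff, the mean of all test compounds on that plate plus 3 SD, cut at about 35% in these data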;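 also: 0% = DMSO alone and 100% = 100 µM mitoxantrone as full dye displacement; higher means more dye released from RNA so lower well fluorescence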
Granule exo inh = blocks lytic granule exocytosis. TALL-104 LAMP-1 surface exposure, flow cytometry; cells stimulated with thapsigargin and PMA. inhibition, % at 10 µM. actives 0.66% (n = 360,000). AID 651702;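 active = inhibition above about 55%, limit read from the data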
V-ATPase pH = regulators of yeast V-ATPase proton transport. S. cerevisiae, pHLuorin cytosolic pH fluorescence. response, % at 10 µM. actives 0.37% (n = 350,000). AID 504577; in the data active = response mostly above about 7.3%, no sharp cut-off; inactive = mostly below about 5.4%; also: actives read high
Beta2AR agonist = human beta-2 adrenergic receptor agonism by FAP. P07550. Am2.2-beta2AR cells, FAP receptor internalization, flow cytometry. response, % (test concentration not listed). actives 0.43% (n = 340,000). AID 504454;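 active = response above a set limit, near 3 SD of response in nonfluorescent compounds, cut at about 42% in these data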
Target sequence (P07550 whole entry, looked up): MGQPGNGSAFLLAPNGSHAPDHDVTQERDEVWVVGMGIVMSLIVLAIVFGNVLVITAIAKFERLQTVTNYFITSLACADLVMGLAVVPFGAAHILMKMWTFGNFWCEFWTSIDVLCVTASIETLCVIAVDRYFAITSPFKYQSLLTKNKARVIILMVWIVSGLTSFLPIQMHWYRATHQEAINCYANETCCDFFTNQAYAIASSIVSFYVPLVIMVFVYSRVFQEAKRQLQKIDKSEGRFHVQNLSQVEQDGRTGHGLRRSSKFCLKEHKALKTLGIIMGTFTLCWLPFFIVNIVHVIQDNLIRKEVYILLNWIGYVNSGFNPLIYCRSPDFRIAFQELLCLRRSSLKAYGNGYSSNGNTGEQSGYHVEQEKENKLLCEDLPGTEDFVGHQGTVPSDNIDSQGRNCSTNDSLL
T cell modulator = modulates CD8 T cell binding to vesicles | 2C CD8+ T cell-vesicle binding, flow cytometry; stronger effect = lower value | response (vesicle binding), % at 7 µM | actives 0.068% (n = 330,000);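 active = response, share of CD8 T cells binding vesicles, and their 90th percentile fluorescence all below set limits, cut at about 80% in these data, passing the limit was not always enough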;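 also: values below 100% mean blocked vesicle binding to the CD8+ T cells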
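Assay system: 2C TCR transgenic mouse naive CD8+ T cells, MACS-purified | Read-out: CD8+ gate FL2 mean fluorescence as % of same-row positive control | Signal: High-throughput flow cytometry with anti-B7-1 and anti-CD8 staining | Timing: Binding step 1.5 h, 37 °C, antibody labelling 20 min, ice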
MPTP block = inhibitors of mitochondrial permeability transition pore. isolated mouse mitochondria, Ca2+ swelling absorbance, 30 min. inhibition, % at 10 µM. actives 1.4% (n = 360,000). AID 602449;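 active = inhibition of 50% or more, scaled per plate between neutral and stimulator controls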;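 also: 0% = DMSO wells given calcium and 100% = 1 mM EGTA wells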
rCAG binder conf = r(CAG) RNA repeat binding, confirmation. shares compounds with rCAG binder. TO-PRO-1 dye displacement fluorescence. inhibition, % at 3 µM. actives 70% (n = 4,300);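 active = inhibition above a per-plate cutoff, the mean inhibition of sample wells plus 3 SD, cut at about 35% in these data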;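 also: loss of TO-PRO-1 fluorescence as compound displaces dye from 1x1 AA loop RNA; 0% = DMSO only wells and 100% = 100 µM mitoxantrone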
DNA CAG counter = disrupts DNA CAG TO-PRO-1 complex, flagging rCAG hits | shares compounds with rCAG binder | d(CAG) DNA oligo TO-PRO-1 dye displacement, fluorescence | inhibition, % at 3 µM | actives 94% (n = 4,300);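 active = inhibition above its plate's cutoff, the mean test-well inhibition plus 3 SD, cut at about 4.8% in these data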;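 also: 0% = DNA dye mix with DMSO and 100% = 100 µM mitoxantrone; hits displace the dye from DNA and so lower well fluorescence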
Starred values were filed as active, the others as inactive; . = no result shown.

SMILES | rCAG binder | Granule exo inh | V-ATPase pH | Beta2AR agonist | T cell modulator | MPTP block | rCAG binder conf | DNA CAG counter
O=C(CS(=O)(=O)c1ccccc1)CS(=O)(=O)c1ccccc1 | 53* | . | . | . | . | . | 2 | 1
CCc1ccc(C(=O)/C=C/Nc2ccc(S(=O)(=O)Nc3onc(C)c3C)cc2)cc1 | 57* | -2 | -1 | 3 | 0 | 10 | 79* | 37*
O=C(N[C@@H](Cc1cccnc1)C(=O)N1CCC[C@H]1C(=O)NCCc1ccccc1Cl)C1CC1 | -2 | . | . | . | . | . | . | .
COC(=O)[C@]12C[C@H](CC(=O)NCc3cccc4ccccc34)C(=O)N(Cc3ccccc3)C1=C[C@H](C(C)C)O[C@@H]2C1CC1 | 6 | . | . | . | . | . | . | .
CCOC(=O)c1ccc(NC(=O)C(=O)NCCc2ccc(OC)cc2)cc1 | -2 | -1 | -1 | 1 | 255 | -2 | . | .
N=C1S/C(=C\c2ccco2)C(=O)N1c1ccc2c(c1)OCO2 | 38* | -3 | -3 | -6 | 145 | 0 | 26 | 12*
COc1cc(/C=C2/C(=N)N3C(=NC2=O)SN=C3S(C)(=O)=O)ccc1OS(=O)(=O)c1ccccc1 | . | . | . | . | 352 | . | . | .
Cc1ccc(-n2cccc2/C=C2/C(=N)N3C(=NC2=O)SN=C3S(C)(=O)=O)cc1Cl | 89* | -2 | 5 | 9 | 348 | 26 | 92* | 73*
O=C(CSc1nnnn1-c1cccc2ccccc12)N1CCOCC1 | 0 | -1 | -1 | -1 | 164 | 1 | . | .
O=C(Nc1ccc(S(=O)(=O)Nc2ncccn2)cc1)c1nn(Cc2ccccc2)c(=O)c2ccccc12 | 23 | -6 | 4 | 13 | 189 | 0 | . | .
Cc1cc(Oc2cccnc2)ccc1NC(=O)CCc1c[nH]c2ccccc12 | 7 | . | . | . | . | . | . | .
O=C(Nc1ccc(N2C(=O)C3C4C=CC(C4)C3C2=O)cc1)Nc1nnc(C(F)(F)F)s1 (stereo not drawn) | 55* | -6 | 2 | 8 | 210 | 0 | 40* | 16*
N#Cc1c(-c2ccccc2)nc(SCC(=O)N(c2ccccc2)c2ccccc2)[nH]c1=O | 73* | -2 | -1 | -1 | 453 | 7 | 82* | 41*
COc1ccc(-c2csc(NC(=O)c3ccccc3Br)c2C(=O)O)cc1 | 55* | 18 | -3 | -2 | 174 | 1 | 36* | 10*
C#CCN1CC(N(C)CCOC(=O)c2ccc(OC)c(OC)c2)CS1(=O)=O (stereo not drawn) | 0 | . | . | . | . | . | . | .
COc1ccc(-n2c(COc3ccc(C)cc3)nnc2SCC(=O)c2ccc(-c3ccccc3)cc2)cc1 | 13 | . | . | . | . | . | . | .
O=C(Nc1ccccc1C(=O)O)c1ccc(Br)c(S(=O)(=O)NCc2ccccc2)c1 | 73* | 0 | -1 | -2 | 278 | 11 | 61* | 22*
Cc1ccc(C(C)C)c(OCCn2ccnc2C)c1 | -6 | 8 | -2 | 1 | 239 | 1 | . | .
CCN=C1S/C(=C\c2ccc(O)c(OCC)c2)C(=O)N1CC | 10 | -5 | 3 | -3 | 279 | 0 | . | .
O=C(O)c1ccc(N/N=C/c2ccc(-c3ccccc3)cc2)cc1 | 62* | 24 | -3 | 13 | . | 1 | 72* | 25*
O=C(Nc1c(C(=O)O)[nH]c2ccc(F)cc12)c1cccc(C(F)(F)F)c1 | 63* | 1 | 2 | -2 | 169 | 1 | 39* | 8.8*
Cc1nn(C(=O)c2cccnc2)c(C)c1Sc1ccccc1 | 0 | -3 | -3 | 3 | 231 | 2 | . | .
CCc1cc(C(=O)O)c(NC(=O)C(c2ccccc2)c2ccccc2)s1 | 41* | 2 | . | 2 | 177 | -2 | 36* | 8.4*
COc1ccc2c(c1)/C(=N/N1C(=O)c3ccccc3C1=O)C(=O)N2 | . | . | . | . | 219 | . | . | .
O=C(COC(=O)c1c2c(nc3ccccc13)/C(=C/c1ccco1)CC2)NC1CCCC1 | 68* | -1 | 1 | 6 | . | 6 | 60* | 34*
SMILES | rCAG binder | Granule exo inh | V-ATPase pH | Beta2AR agonist | T cell modulator | MPTP block | rCAG binder conf | DNA CAG counter
O=C(O)c1cccc(S(=O)(=O)Nc2cc(Cl)ccc2Cl)c1 | 2 | -8 | -1 | 18 | 402 | 1 | . | .
O=C(Cn1nnc(-c2ccc(N3CCOCC3)cc2)n1)c1ccc(F)cc1 | 9 | . | . | . | . | . | . | .
O=c1c2cc3cc(Cl)ccc3nc2ncn1CCc1c[nH]c2ccccc12 | 7 | . | . | . | . | . | . | .
CC(=O)c1ccccc1OCCOc1ccccc1C(C)=O | -4 | -10 | -3 | -3 | 225 | 1 | . | .
Nc1cccc2[nH]c(C(F)(F)F)nc12 | 70* | 1 | -3 | 0 | 326 | 7 | 61* | 33*
CCOc1ccc(-n2c(O)c(/C=N/NC(=O)C3COc4ccccc4O3)c3ccccc3c2=O)cc1 (stereo not drawn) | 76* | -1 | -4 | -10 | 179 | 4 | 74* | 37*
CCN(CC)C(=O)CSc1nc(-c2cccs2)cc(-c2cccs2)c1C#N | 5 | 21 | -2 | 3 | 334 | -1 | . | .
O=C(O)c1ccccc1NS(=O)(=O)c1cccc(NS(=O)(=O)c2cc(Br)ccc2Br)c1 | 69* | 3 | 4 | -1 | 344 | -2 | 61* | 22*
COCc1[nH]nc2c1C(c1cccc(C(F)(F)F)c1)N(c1ccc(OC)cc1)C2=O (stereo not drawn) | 1 | . | . | . | . | . | . | .
COc1ccc(N(CC(=O)Nc2ccc(OC)c(Cl)c2)S(=O)(=O)c2c(C)noc2C)cc1 | 4 | 0 | 1 | -5 | 530 | 16 | . | .
CC(=O)c1ccc(NC(=O)CSc2nnc(-c3ccco3)c(-c3ccco3)n2)cc1 | 45* | -3 | 1 | 0 | 105 | 0 | 37* | 15*
Nc1c(C(=O)NCC2CCCO2)sc2nc3c(c(-c4ccco4)c12)CC/C3=C\c1ccco1 (stereo not drawn) | 60* | -2 | -1 | -62 | . | 9 | 83* | 53*
CS(=O)(=O)c1ccc(Sc2nc3ccccc3s2)c([N+](=O)[O-])c1 | . | -10 | 1 | 2 | 162 | 2 | . | .
O=C(O)CN1C(=O)/C(=C/c2ccccc2Cl)Oc2ccccc21 | 39* | -3 | 3 | 2 | 575 | 1 | 35* | 7.3*
CC(OC(=O)C1=Cc2ccccc2OC1)C(=O)NCC1CCCO1 (stereo not drawn) | 71* | -2 | 1 | 2 | . | 0 | 78* | 44*
O=C(Nc1scc(-c2ccccc2)c1C(=O)O)c1ccc(F)cc1 | 36* | 4 | 0 | 0 | 178 | 2 | 23 | 5.0*

High-throughput results as filed in PubChem BioAssay.
